Test results published in ChEMBL document CHEMBL4680226, “Design, synthesis, and evaluation of N-phenyl-4-(2-phenylsulfonamido)-benzamides as microtubule-targeting agents in drug-resistant cancer cells, displaying HDAC inhibitory response” (Eur J Med Chem, 2020).
Active and inactive are the calls of the source. The calls are words filed in the database; no cut-off is given here.

Columns and labels:
Type in all cases: cell-based
Tubulin (Homo sapiens) [1] = biological target: T1, Tubulin (Homo sapiens) (UniProt P68371+Q9H4B7+P0DPH7+P68366+Q13509+Q71U36+P04350+Q3ZCM7+P07437+P68363+Q9BQE3+Q6PEY2+Q13885+Q9BVA1+Q9BUF5); test: Induction of microtubule aggregation in human KB-VIN cells at 1 uM measured after 24 hrs by DAPI staining based deconvolution fluorescence microscopic analysis
Outline: (§1)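 Cells on glass coverslips treated 24 h, fixed in 4% paraformaldehyde for 15 min, and permeabilized with 0.5% Triton X-100. Blocked in PBS/2% BSA, stained with anti-beta-tubulin (1:250) and Alexa 488 anti-mouse (1:250), and mounted with DAPI. Imaged by wide-field deconvolution microscopy.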

Tubulin (Homo sapiens) [2] = biological target: T1, Tubulin (Homo sapiens); test: Induction of microtubule aggregation in human KB7D cells at 1 uM measured after 24 hrs by DAPI staining based deconvolution fluorescence microscopic analysis; outline: as §1
Tubulin (Homo sapiens) [3] = biological target: T1, Tubulin (Homo sapiens); test: Induction of microtubule aggregation in human KB-VIN cells assessed as polymerized fraction at 0.01 uM measured after 16 hrs by SDS-PAGE analysis (reference value: 34%)
Outline: (§2)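 KB-Vin or KB-7D cells treated 16 h, then lysed 5 min at 37 °C in the dark in hypotonic buffer (1% NP-40, 1 mmol/L MgCl2, 2 mmol/L EGTA, 50 mmol/L Tris-HCl pH 6.8, protease inhibitors). Spun 13000 rpm, 10 min, room temperature. Soluble supernatant and resuspended polymerized pellet run on SDS-PAGE.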

Tubulin (Homo sapiens) [4] = biological target: T1, Tubulin (Homo sapiens); test: Induction of microtubule aggregation in human KB-VIN cells assessed as polymerized fraction at 0.1 uM measured after 16 hrs by SDS-PAGE analysis (reference value: 34%); outline: as §2
Tubulin (Homo sapiens) [5] = biological target: T1, Tubulin (Homo sapiens); test: Induction of microtubule aggregation in human KB-VIN cells assessed as polymerized fraction at 1 uM measured after 16 hrs by SDS-PAGE analysis (reference value: 34%); outline: as §2
Tubulin (Homo sapiens) [6] = biological target: T1, Tubulin (Homo sapiens); test: Induction of microtubule aggregation in human KB7D cells assessed as polymerized fraction at 0.01 uM measured after 16 hrs by SDS-PAGE analysis (reference value: 34%); outline: as §2
Tubulin (Homo sapiens) [7] = biological target: T1, Tubulin (Homo sapiens); test: Induction of microtubule aggregation in human KB7D cells assessed as polymerized fraction at 0.1 uM measured after 16 hrs by SDS-PAGE analysis (reference value: 34%); outline: as §2
Tubulin (Homo sapiens) [8] = biological target: T1, Tubulin (Homo sapiens); test: Induction of microtubule aggregation in human KB7D cells assessed as polymerized fraction at 1 uM measured after 16 hrs by SDS-PAGE analysis (reference value: 34%); outline: as §2

- Activity (Tubulin (Homo sapiens) [1]): Active
- Activity (Tubulin (Homo sapiens) [2]): Active
- Activity (Tubulin (Homo sapiens) [3]): 41.1%
- Activity (Tubulin (Homo sapiens) [4]): 45.9%
- Activity (Tubulin (Homo sapiens) [5]): 46.1%
- Activity (Tubulin (Homo sapiens) [6]): 45.9%
- Activity (Tubulin (Homo sapiens) [7]): 59.7%
- Activity (Tubulin (Homo sapiens) [8]): 61.5%
SMILES: CC(=O)O[C@H]1C(=O)[C@@]2(C)[C@H]([C@H](OC(=O)c3ccccc3)[C@]3(O)C[C@H](OC(=O)[C@H](O)[C@@H](NC(=O)c4ccccc4)c4ccccc4)C(C)=C1C3(C)C)[C@]1(OC(C)=O)CO[C@@H]1C[C@@H]2O
